Results taken from ChEMBL document CHEMBL4265908, “Structure-activity and structure-property relationships of novel Nrf2 activators with a 1,2,4-oxadiazole core and their therapeutic effects on acetaminophen (APAP)-induced acute liver injury” (Eur J Med Chem, 2018).
In brackets after ≈: the same amount, converted by molar mass. Activity calls are given as the source filed them. The calls are words filed in the database; no cut-off is given here.

Experiments:
[1] = molecular target: T1, Nuclear factor erythroid 2-related factor 2 (Homo sapiens) (UniProt Q16236); experiment: Activation of Nrf2 in human HepG2-ARE-C8 cells assessed as induction of ARE-mediated luciferase activity at 20 uM after 24 hrs by luciferase reporter gene assay relative to control; format: cell-based
T1 sequence (whole entry): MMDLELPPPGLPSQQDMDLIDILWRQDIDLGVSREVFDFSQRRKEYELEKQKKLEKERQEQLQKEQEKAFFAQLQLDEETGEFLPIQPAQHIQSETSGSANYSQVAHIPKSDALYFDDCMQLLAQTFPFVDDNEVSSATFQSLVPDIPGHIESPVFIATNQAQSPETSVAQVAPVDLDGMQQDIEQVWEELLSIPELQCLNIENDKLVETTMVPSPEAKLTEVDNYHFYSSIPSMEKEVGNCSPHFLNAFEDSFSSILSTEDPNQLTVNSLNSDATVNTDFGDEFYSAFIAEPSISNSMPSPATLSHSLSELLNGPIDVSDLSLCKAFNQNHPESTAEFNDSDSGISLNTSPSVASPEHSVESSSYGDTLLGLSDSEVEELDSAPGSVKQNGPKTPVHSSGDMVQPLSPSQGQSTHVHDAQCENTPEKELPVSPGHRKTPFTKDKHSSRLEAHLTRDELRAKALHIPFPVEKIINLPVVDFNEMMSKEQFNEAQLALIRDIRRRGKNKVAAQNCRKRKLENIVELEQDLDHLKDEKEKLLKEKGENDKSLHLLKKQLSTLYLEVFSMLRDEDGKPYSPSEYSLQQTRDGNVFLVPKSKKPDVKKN
Method in brief: (§1)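 HepG2-ARE-C8 cells stably carrying ARE-luciferase, grown in DMEM with 10% FBS at 37 °C and 5% CO2. Seeded at 5 × 10^4 cells/well, left overnight, then given compound diluted from a 10 mM DMSO stock for 24 h. Cells lysed and luciferase read as RLU. Inductivity = (RLUtest − RLUblank)/(RLUcontrol − RLUblank), with DMSO as control. Mean ± SEM of three experiments.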

[2] = molecular target: T1, Nuclear factor erythroid 2-related factor 2 (Homo sapiens); experiment: Activation of Nrf2 in human HepG2-ARE-C8 cells assessed as induction of ARE-mediated luciferase activity at 40 uM after 24 hrs by luciferase reporter gene assay relative to control; format: cell-based; method in brief: as §1
[3] = molecular target: T1, Nuclear factor erythroid 2-related factor 2 (Homo sapiens); experiment: Activation of Nrf2 in human HepG2-ARE-C8 cells assessed as induction of ARE-mediated luciferase activity at 80 uM after 24 hrs by luciferase reporter gene assay relative to control; format: cell-based; method in brief: as §1
L02 [4] = experiment: Cytotoxicity against human LO2 cells up to 160 uM after 24 hrs by MTT assay; format: cell-based; conditions: l02, 24 h
Method in brief: (§2)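 LO2 cells plated for 12 h, then treated for 24 h with 0, 0.2, 2, 20, 40, 80 or 160 μM compound diluted in medium from a DMSO stock. MTT (5 mg/mL stock) added for 4 h, formazan dissolved in DMSO, A570 read. Viability computed from OD relative to DMSO control and blank. Mean ± SD of three experiments.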

[5] = molecular target: T1, Nuclear factor erythroid 2-related factor 2 (Homo sapiens); experiment: Activation of Nrf2 in human HepG2-ARE-C8 cells assessed as induction of ARE-mediated luciferase activity at 0.02 uM after 24 hrs by luciferase reporter gene assay relative to control; format: cell-based
[6] = molecular target: T1, Nuclear factor erythroid 2-related factor 2 (Homo sapiens); experiment: Activation of Nrf2 in human HepG2-ARE-C8 cells assessed as induction of ARE-mediated luciferase activity at 0.2 uM after 24 hrs by luciferase reporter gene assay relative to control; format: cell-based
[7] = molecular target: T1, Nuclear factor erythroid 2-related factor 2 (Homo sapiens); experiment: Activation of Nrf2 in human HepG2-ARE-C8 cells assessed as induction of ARE-mediated luciferase activity at 2 uM after 24 hrs by luciferase reporter gene assay relative to control; format: cell-based
L02 [8] = experiment: Hepatoprotective activity against APAP-induced cell injury in human LO2 cells assessed as increase in cell viability at 20 uM pretreated for 24 hrs followed by APAP treatment measured after 24 hrs by MTT assay; format: functional
Method in brief: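 LO2 cells plated for 12 h and pretreated for 24 h with 5, 10 or 20 μM compound. One arm was first transfected with 50 nM Nrf2 siRNA before receiving 20 μM compound. Medium then replaced with medium containing 8 mM APAP for 24 h. Viability by MTT at A570. Mean ± SD of three experiments.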

[9] = molecular target: T1, Nuclear factor erythroid 2-related factor 2 (Homo sapiens); experiment: Activation of Nrf2 in human HepG2-ARE-C8 cells assessed as induction of ARE-mediated luciferase activity at 0.01 uM after 24 hrs by luciferase reporter gene assay relative to control; format: cell-based; method in brief: as §1
HepG2 = experiment: Cytotoxicity against human HepG2 cells at 80 uM after 24 hrs by MTT assay; format: cell-based; conditions: hepg2, 24 h
[10] = molecular target: T1, Nuclear factor erythroid 2-related factor 2 (Homo sapiens); experiment: Activation of Nrf2 in human HepG2-ARE-C8 cells assessed as induction of ARE-mediated luciferase activity at 0.1 uM after 24 hrs by luciferase reporter gene assay relative to control; format: cell-based; method in brief: as §1
[11] = molecular target: T1, Nuclear factor erythroid 2-related factor 2 (Homo sapiens); experiment: Activation of Nrf2 in human HepG2-ARE-C8 cells assessed as induction of ARE-mediated luciferase activity at 1 uM after 24 hrs by luciferase reporter gene assay relative to control; format: cell-based; method in brief: as §1
[12] = Lipophilicity, log D of the compound at pH 7.4 by potentiometric titration method; format: physicochemical; conditions: buffer
Method in brief: (§3)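 Intrinsic aqueous solubility and logD at pH 7.4 determined by Avdeef-Bucher potentiometric titration on a pION Gemini Profiler.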

[13] = Intrinsic aqueous solubility of the compound by potentiometric titration method; format: physicochemical; method in brief: as §3
L02 [14] = experiment: Cytotoxicity against human LO2 cells at 160 uM after 24 hrs by MTT assay; format: cell-based; conditions: l02, 24 h; method in brief: as §2

| SMILES | Activity [1] | Activity [2] | Activity [3] | Activity [5] | Activity [6] | Activity [7] | Activity [9] | Activity [10] | Activity [11] | logD [12] | solubility [13] [µM] | Activity (L02 [4]) | Activity (L02 [8]) | Activity (HepG2) | Activity (L02 [14]) |
| --- | --- | --- | --- | --- | --- | --- | --- | --- | --- | --- | --- | --- | --- | --- | --- |
| Cc1ccc(-c2noc(-c3ccc(F)c(F)c3)n2)cc1 | 2.51 | 6.62 | 10.2 | – | – | – | 0.67 | 1.22 | 1.85 | 4.16 | 35 (≈ 9.53 µg/mL) | – | – | Non-Toxic | – |
| Fc1ccc(-c2nc(-c3ccc4nc[nH]c4c3)no2)cc1 | – | – | – | – | – | – | 1.57 | – | – | – | – | – | – | Non-Toxic | <= 20% |
| Fc1ccc(-c2nc(-c3ccc(Br)cc3)no2)cc1F | 8.65 | 12.2 | 18.2 | – | – | – | 2.68 | 3.78 | 4.49 | 3.91 | 77 (≈ 26 µg/mL) | – | – | Non-Toxic | – |
| CC(C)(C)c1ccc(-c2noc(-c3ccc(F)c(F)c3)n2)cc1 | 8.35 | 13.2 | 24 | – | – | – | 1.35 | 2.88 | 2.91 | 3.92 | 91 (≈ 28.6 µg/mL) | – | – | Non-Toxic | – |
| CN(C)C=O | 1.65 | 2.97 | – | – | – | – | 0.82 | 1 | 1.1 | – | – | – | Active | – | – |
| Cc1cccc(-c2noc(-c3ccc(F)c(F)c3)n2)n1 | 3.96 | 4.46 | 5.68 | – | – | – | 1.16 | 1.08 | 2.65 | 2.86 | 200 (≈ 54.6 µg/mL) | – | – | Non-Toxic | – |
| Fc1ccc(-c2nc(-c3cnccn3)no2)cc1F | 1.81 | 2.83 | 3.35 | – | – | – | 1.13 | 1.43 | 1.95 | – | – | – | – | Non-Toxic | – |
| Fc1ccc(-c2nc(-c3ncccc3F)no2)cc1F | 1.75 | 2.52 | 2.95 | – | – | – | 1.15 | 1.25 | 1.56 | – | – | – | – | Non-Toxic | – |

Second part, led by results:

| Activity [1] | Activity [2] | Activity [3] | Activity [5] | Activity [6] | Activity [7] | Activity [9] | Activity [10] | Activity [11] | logD [12] | solubility [13] [µM] | SMILES | Activity (L02 [4]) | Activity (L02 [8]) | Activity (HepG2) | Activity (L02 [14]) |
| --- | --- | --- | --- | --- | --- | --- | --- | --- | --- | --- | --- | --- | --- | --- | --- |
| 1.41 | 2.14 | 5.27 | 1.18 | 1.25 | 1.24 | – | – | – | – | – | CC(C)(C)c1cc(O)ccc1O [E319] | <= 7% | Active | – | – |
| 24 | 42.6 | 49.9 | – | – | – | 1.46 | 6.21 | 12.3 | 3.3 | 99 (≈ 29.5 µg/mL) | Fc1ccc(-c2nc(-c3ccc4nc[nH]c4c3)no2)cc1F | – | – | Non-Toxic | <= 20% |
| 14.2 | 15.2 | 16.4 | – | – | – | 1.63 | 1.87 | 5.35 | 3.91 | 86 (≈ 24.8 µg/mL) | COc1cccc(-c2noc(-c3ccc(F)c(F)c3)n2)c1 | – | – | Non-Toxic | – |
| 8.96 | 9.76 | 10.6 | – | – | – | 0.63 | 1.06 | 2.04 | 2.65 | 220 (≈ 60.1 µg/mL) | Cc1ccnc(-c2noc(-c3ccc(F)c(F)c3)n2)c1 | – | – | Non-Toxic | – |
| 8.54 | 10.8 | 14.7 | – | – | – | 1.15 | 1.25 | 6.75 | 4.75 | 16 (≈ 5.35 µg/mL) | Fc1ccc(-c2nc(-c3ccc(-c4ccccc4)cc3)no2)cc1F | – | – | Non-Toxic | – |
